Bioassay records (PubChem BioAssay)
APJ antag: APJ receptor antagonism; P35414; CHO-K1 APJ beta-arrestin complementation, luminescence; inhibition, % at 20 µM; actives 0.32% (n = 330,000);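 active = inhibition above about 40% at 20 µM, limit read from the data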;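 also: cells challenged with 10 nM apelin-13 agonist together with compound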
EBI2 antag: antagonists of human EBI2 receptor; inhibition, % at 5 µM; EBI2 beta-arrestin recruitment, luminescence, 7a,25-OHC stimulated; P32249; actives 0.81% (n = 360,000); in the data active = inhibition above about 38%;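 also: enzyme fragment complementation signal reports receptor beta-arrestin coupling in cells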
APJ ag: APJ receptor agonism | activation, % at 20 µM | actives 0.11% (n = 330,000) | CHO-K1 APJ PathHunter beta-arrestin, luminescence; 0% DMSO wells, 100% apelin | AID 2520;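 active = activation more than six SD over the plate average, tested at 20 µM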
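Assay system: CHO-K1 APJ beta-arrestin complementation cell line / Compound: single test compound dose, 20 µM final, 1% DMSO / Times: overnight seeding, 90 min compound at 25 °C, 1 h detection / Technique: beta-gal luminescence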
CCR6 antagonist: antagonists of human CCR6 receptor. P51684. CHO-K1 CCR6 PathHunter beta-arrestin, luminescence, CCL20-stimulated. inhibition, % at 20 µM. actives 0.49% (n = 340,000);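 active = compounds whose inhibition of the agonist-driven luminescence signal at 20 µM reaches about 50%, limit read from the data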;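 also: cells stimulated with CCL20 at 14 nM final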
CXCR6 block: CXCR6 (human) receptor inhibition | O00574 | CHO-K1 PathHunter CXCR6 beta-arrestin, luminescence | inhibition, % at 20 µM | actives 0.36% (n = 360,000); in the data active = inhibition above about 34%, passing the limit was not always enough;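 also: antagonist mode with CXCL16 agonist at 10 nM final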
Target sequence (O00574 whole entry, looked up): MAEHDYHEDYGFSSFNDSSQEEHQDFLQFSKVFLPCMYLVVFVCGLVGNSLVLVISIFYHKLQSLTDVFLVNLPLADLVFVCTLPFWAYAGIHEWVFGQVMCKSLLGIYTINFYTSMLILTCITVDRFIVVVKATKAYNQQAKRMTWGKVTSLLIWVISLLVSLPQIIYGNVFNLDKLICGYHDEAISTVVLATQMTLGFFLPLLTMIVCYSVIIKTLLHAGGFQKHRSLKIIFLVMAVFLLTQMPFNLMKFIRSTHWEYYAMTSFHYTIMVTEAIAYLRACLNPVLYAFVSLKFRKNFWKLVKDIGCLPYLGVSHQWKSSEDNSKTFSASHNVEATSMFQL
EBI2 conf: confirmation of human EBI2 receptor antagonists | AID 651997 | actives 29% (n = 2,400) | inhibition, % at 5 µM | shares compounds with EBI2 antag | EBI2 beta-arrestin luminescence, 7a,25-OHC antagonism;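 active = inhibition of at least 50%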
EBI2 ag: counter-screen for EBI2 antagonists: EBI2 agonist activity. shares compounds with EBI2 antag. EBI2-expressing cells, agonist mode, luminescence, 60 min; 0% vehicle, 100% 7α,25-dihydroxycholesterol control. activation, % at 5 µM. 2,400 tested, under 10 active. AID 652000;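 active = activation of at least 50%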
bGal counter: inhibits E. coli beta-galactosidase, counter-screen for EBI2 antagonists; AID 652176; shares compounds with EBI2 antag; actives 1% (n = 2,400); inhibition, % at 5 µM; purified beta-galactosidase, luminescent Galacton Star, 15 min;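 active = replicate-average signal at least 3 plate SD below neutral wells, shown as high inhibition, flagging enzyme-inhibiting false positives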;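 also: higher means stronger loss of beta-gal luminescence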
Hits are given with their value; i = inactive; nt = not tested or not shown. Shown are actives, neighbours in structure and some others; about 1.5% of the full set was active somewhere.

SMILES	APJ antag	EBI2 antag	APJ ag	CCR6 antagonist	CXCR6 block	EBI2 conf	EBI2 ag	bGal counter
Cn1c(=O)c2c(nc(C3CC4C5CCC(C5)C4C3)n2C)n(C)c1=O (configuration not stated)	nt	i	nt	i	i	nt	nt	nt
CCCCn1nnnc1C(CC)N1CCN(C/C=C/c2ccccc2)CC1 (configuration not stated)	nt	i	nt	nt	i	nt	nt	nt
CCOc1ccc(NC(=S)Nc2ccc(OC(F)(F)F)cc2)cc1	i	75.8	i	i	i	53.4	i	i
CN1CCN(CCCNC(=O)CCC(=O)N2CCOc3ccccc32)CC1	i	i	i	i	i	nt	nt	nt
CCOC(=O)C1CCN(C(=O)/C=C/c2ccc3c(c2)OCO3)CC1	i	55.8	i	i	i	i	i	i
CC1(C)CNC(=O)c2sc(NC(=O)c3ccccc3Cl)nc2C1	i	i	i	i	i	nt	nt	nt
COc1ccccc1N1CCN(S(=O)(=O)CCNC(=O)COc2ccccc2)CC1	nt	68.5	nt	nt	i	i	i	i
O=C(COc1ccc2cc(Br)ccc2c1)N1CCCC1	i	68.8	i	i	i	i	i	i
COc1cc(/C=N/NC(=O)COc2ccc(Cl)cc2)ccc1OS(=O)(=O)c1ccc(C)cc1	i	42	i	i	i	i	i	i
C(=C\c1ccccc1)/CN1CCN(C(CCc2ccccc2)c2nnnn2C2CCCC2)CC1 (configuration not stated)	nt	51.4	nt	nt	i	i	i	i
O=C(Nc1ccccc1F)Nc1ccccc1N1CCCCC1	i	53.1	i	i	i	i	i	i
O=C(N1CCCC1)C(F)(F)Oc1ccc(F)cc1	i	i	i	i	i	nt	nt	nt
COc1ccc(-c2cc(-c3ccccc3)c(C#N)c(S(C)(=O)=O)n2)cc1	i	65.7	i	i	i	71.8	i	i
Cc1ccc(Nc2ccc(NCc3ccccc3)nn2)cc1C	i	65.0	i	i	i	i	i	i
CC(C)(C)OC(=O)N1CCC(c2c(C(=O)NC3CC3)cnn2-c2ccccc2)CC1	i	i	i	i	i	nt	nt	nt
CC(=O)Nc1ccc(S(=O)(=O)N2CCC3(CC2)OCCO3)cc1	i	i	i	i	i	nt	nt	nt
O=C(NCc1ccc(Cl)cc1)C1CCC(CNS(=O)(=O)c2ccccc2)CC1 (configuration not stated)	i	59.3	i	i	i	i	i	i
COc1ccc(-n2c(Cc3cccn3C)nnc2SCC(=O)NCc2ccccc2Cl)cc1	i	56	i	i	i	i	i	i
COc1ccc(C(NC(C)=O)c2cc(Cl)c3cccnc3c2O)cc1 (configuration not stated)	i	i	i	i	i	nt	nt	nt
Cc1cc(NC(=O)c2ccc(F)cc2)n(C)n1	i	i	i	i	i	nt	nt	nt
CCc1ccc(N2CC(C(=O)Nc3ccc(S(=O)(=O)N4CCCCC4)cc3)CC2=O)cc1 (configuration not stated)	i	80.6	i	i	i	59.9	i	i
Cc1cccc(N2CCN(C(=O)NCc3ccc(F)cc3)CC2)c1C	i	57.5	i	i	i	i	i	i
C#CCN(C[C@H]1[C@H](OC(=O)NCc2ccccc2F)[C@H](OC(=O)NCc2ccccc2F)C[C@H]2C(=O)N(c3ccccc3)C(=O)[C@@H]12)S(=O)(=O)c1ccc(C)cc1	nt	i	nt	nt	i	nt	nt	nt
COc1cc(C(=O)N2CCN(c3ccccn3)CC2)cc(OC)c1OC	i	i	i	i	i	nt	nt	nt
C[C@H]1CN([C@@H](C)CO)C(=O)c2cc(NC(=O)c3ccncc3)ccc2O[C@H]1CN(C)Cc1ccc(C(=O)O)cc1	i	i	i	i	i	nt	nt	nt
SMILES	APJ antag	EBI2 antag	APJ ag	CCR6 antagonist	CXCR6 block	EBI2 conf	EBI2 ag	bGal counter
CCS(=O)(=O)N1CCN(CC(=O)NC2CCCCC2)CC1	i	i	i	i	i	nt	nt	nt
COc1ccc(/C=N/Nc2cc(N3CCCC3)nc(N3CCCC3)n2)cc1	i	60.3	i	i	i	i	i	i
COc1ccc(C(=O)N2CCCCC2c2cc(C(=O)Nc3cccc(C#N)c3)no2)cc1 (configuration not stated)	nt	i	nt	nt	i	nt	nt	nt
COc1cc(/C=C2\SC(N)=NC2=O)cc(Cl)c1O	i	i	i	i	i	nt	nt	nt
Cc1cccc(N2CCN(C(=O)Cc3ccc(Br)cc3)CC2)c1C	i	46.5	i	i	i	i	i	i
CN(O)/C=C1\C(=O)Nc2ccccc21	i	i	i	i	i	nt	nt	nt
CCN1CCN(C(=O)/C=C/c2ccc(C)cc2)CC1	i	95.1	i	i	i	83.7	i	i
O=C(c1ccc2c(c1)OCO2)N1CCN(c2ccc(C(F)(F)F)cn2)CC1	i	i	i	i	i	nt	nt	nt
Cc1ccc(/C=N/Nc2ccc3c(C(F)(F)F)cc(C(F)(F)F)nc3n2)cc1	i	55	i	i	i	i	i	i
Cc1c(O)cnc2nn(-c3ccccc3)c(=N)n12	nt	i	nt	nt	i	nt	nt	nt
CCOC(=O)CN(C(=O)CSc1nnc(CNc2ccc(F)cc2)o1)c1ccccc1	i	42.9	i	i	i	i	i	i
COc1cccc(N2CCN(C(=O)c3cc4c(s3)-c3ccccc3OC4)CC2)c1	i	i	i	i	i	nt	nt	nt
C(=C\c1ccccc1)/CN1CCN(C(c2cccc3ccccc23)c2nnnn2-c2ccc3c(c2)OCCO3)CC1 (configuration not stated)	nt	54.8	nt	nt	i	i	i	i
COc1ccc(N2CCN(C(=O)c3csc4ccccc34)CC2)cc1	i	53.0	i	i	i	i	i	i
O=C(c1ccc2ccccc2c1)N1CCN(c2ccc(C(F)(F)F)cn2)CC1	i	85.2	i	i	i	71.3	i	i
NC(=O)c1ccsc1NC(=O)c1coc2ccccc2c1=O	i	i	i	i	i	nt	nt	nt
NS(=O)(=O)c1ccc(CNC(=O)c2ccccc2SCC(=O)N2CCCC2)cc1	i	i	i	i	i	nt	nt	nt
OC(COc1ccc(Cl)cc1)CN1CCC(Cc2ccccc2)CC1 (configuration not stated)	i	59.9	i	i	i	i	i	i
COc1ccc(C(=O)N2CCC(C(=O)c3c(C)cc(C)cc3C)CC2)cc1	i	72	i	i	i	i	i	i
N/C(=N\OC(=O)c1cccc(Cl)c1)c1ccccn1	i	i	i	i	i	nt	nt	nt
COc1ccc2c(c1)CC(C(=O)Nc1ccc(Cl)cc1)/C(=N/O)O2 (configuration not stated)	i	i	i	i	i	nt	nt	nt
CCOc1cc(/C=N/NC(=O)c2nnn(-c3nonc3N)c2C)ccc1OCc1cccc(F)c1	i	41.9	i	i	i	i	i	i
COc1ccc(-n2c(Cc3cccn3C)nnc2SCC(=O)Nc2cc(Cl)ccc2OC)cc1	i	58	i	i	i	i	i	i
